aSyn UTR inh = MLPCN primary screen, SNCA 5' untranslated region | actives 0.82% (n = 300,000) | alpha-synuclein 5'UTR reporter, inhibitor activity | inhibition, % (tested at 7.5 µM) | AID 1813; in the data active means inhibition above about 60%;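 further: H4 neuroglioblastoma cells stably carrying SNCA 5'UTR luciferase fusion; 0% = DMSO wells and 100% = positive control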
FN deposition inh = fibronectin deposition inhibition. AH1F fibroblasts, Alexa488-fibronectin deposition fluorescence, overnight. inhibition, % at 12.6 µM. actives 0.086% (n = 350,000). AID 743247;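 active means mean inhibition across replicates of 30% or more, regardless of how many single replicates reach that level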;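 further: positive control wells lacked labelled fibronectin entirely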
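Material: AH1F fibroblast monolayer depositing Alexa488-labelled fibronectin into matrix / Amount: 10000 AH1F cells per well / Signal: fluorescence 485/525 nm / Medium: DMEM, 2% serum / Compound: single dose, pinned / Incubation: 1 h cell adhesion before compound, then overnight fibronectin incubation / Reagent: Alexa488-FN, 24 nM final / Read-out: inhibition of fibronectin deposition signal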
Shn3 inh set2 = reduces Shn3 3'UTR luciferase signal in osteoblasts; actives 0.52% (n = 360,000); inhibition, % at 12.5 µM; Clone20 osteoblast Shn3 3'UTR firefly luciferase, 24 h;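 active means mean inhibition of at least 75% with every replicate also reaching 75%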;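 further: 0% = median of neutral control wells and 100% = pilot-screen positive control compound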
EWS-Fli inh = inhibitors of EWS/Fli oncoprotein transcriptional activity. A673 NR0B1-luciferase reporter, viability-normalised. inhibition, % at 12.6 µM. actives 0.67% (n = 350,000);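 active means mean inhibition of at least 50% after viability correction, with every replicate also passing that limit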;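 further: firefly luciferase signal divided by Alamar Blue viability fluorescence both relative to DMSO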
PAX8 inh HTS = lowers PAX8-driven luciferase in RMG-I cells | RMG-I TPO-luciferase reporter, SteadyGlo, 24 h | inhibition, % at 12.6 µM | actives 1.2% (n = 360,000) | AID 652154;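 active means mean replicate inhibition at least 60% with every replicate also reaching 60%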;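 further: luciferase light reporting Pax8 driven TPO promoter activity; plate controls were median of neutral control wells for no effect and mitoxantrone controls for full effect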
LMP1 NFkB inh = reduces LMP1-driven NF-kappaB luciferase signal | LMP1-induced NF-kappaB luciferase reporter cells, luminescence | inhibition, % at 12.5 µM | actives 0.69% (n = 350,000) | AID 504558; in the data active means inhibition above about 41%;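 further: 0% = neutral control wells and 100% = reference inhibitor control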
* marks the source's active call; other numbers are inactive results. In the library only some 2.1% were active in any assay of this set; here they are far more common.

How did C(=C\c1ccc2ccccc2n1)/c1ccccc1 do in these assays?
aSyn UTR inh: 67*; FN deposition inh: -12; Shn3 inh set2: 43; EWS-Fli inh: 74*; PAX8 inh HTS: -7; LMP1 NFkB inh: 40

What do the screens show for `O=C(Nc1nc(-c2ccccn2)cs1)C1COc2ccccc2O1` (stereo unspecified)?
FN deposition inh: 19; Shn3 inh set2: 90*; EWS-Fli inh: 17; PAX8 inh HTS: 31; LMP1 NFkB inh: 33

Results for COc1cc2c(c(OC)c1OC)-c1ccc(SC)c(=O)cc1C(N)CC2 (stereo unspecified) ?
FN deposition inh: -11; Shn3 inh set2: 1; EWS-Fli inh: 39; PAX8 inh HTS: 74*; LMP1 NFkB inh: 3

Results for CCOc1ccc(C(=O)NC(=S)N(Cc2ccccc2)Cc2ccccc2)cc1 ?
aSyn UTR inh: 23; Shn3 inh set2: 33; EWS-Fli inh: 22; LMP1 NFkB inh: 50*

Results for O=C(NCc1cccc(Cl)c1)C1Cc2c(-c3cccc(F)c3)ccnc2O1 (stereo unspecified) ?
FN deposition inh: 19; Shn3 inh set2: 13; EWS-Fli inh: 2; PAX8 inh HTS: -5

How did CNc1cc(-n2nc(C)cc2-c2ccccc2)ncn1 do in these assays?
aSyn UTR inh: 27; FN deposition inh: -6; Shn3 inh set2: 2; PAX8 inh HTS: 11; LMP1 NFkB inh: -25

How did COc1ccc(S(=O)(=O)N(C)C[C@@H]2Oc3c(NC(=O)Nc4cccc5ccccc45)cccc3C(=O)N([C@@H](C)CO)C[C@@H]2C)cc1 do in these assays?
FN deposition inh: -3; EWS-Fli inh: 4

What do the screens show for `C[C@@H]1CCCCO[C@H](CN(C)S(=O)(=O)c2ccc(Cl)cc2)[C@H](C)CN([C@H](C)CO)C(=O)c2cc(NS(=O)(=O)c3ccc(F)cc3)ccc2O1`?
FN deposition inh: 3; EWS-Fli inh: 4; PAX8 inh HTS: 48

How did O=C(C1CC1)N1CC2(C1)[C@@H](c1ccccc1)[C@@H](CO)N2Cc1ccc(Cl)cc1 do in these assays?
FN deposition inh: -4; EWS-Fli inh: -1; PAX8 inh HTS: -5

What do the screens show for `CCOc1cc(/C=N/N2CCN(Cc3ccccc3)CC2)ccc1O`?
aSyn UTR inh: -5; FN deposition inh: 10; Shn3 inh set2: -32; EWS-Fli inh: 9; PAX8 inh HTS: -1; LMP1 NFkB inh: 45*

Results for C[C@@H]1CCCCO[C@@H](CN(C)Cc2ccc(C(F)(F)F)cc2)[C@H](C)CN([C@@H](C)CO)C(=O)c2cc(NS(=O)(=O)c3ccc(Cl)cc3)ccc2O1 ?
FN deposition inh: -21; EWS-Fli inh: 18; PAX8 inh HTS: 103*

What do the screens show for `C[C@H]1CCCCO[C@@H](CN(C)C(=O)Nc2ccccc2)[C@@H](C)CN([C@@H](C)CO)C(=O)c2cc(NC(=O)c3ccccc3)ccc2O1`?
FN deposition inh: 5; EWS-Fli inh: -1; PAX8 inh HTS: 12

Results for O=C(CSc1nnc(-c2ccccc2)o1)Nc1ccccc1F ?
aSyn UTR inh: 74*; FN deposition inh: 22; Shn3 inh set2: 43; EWS-Fli inh: 78*; PAX8 inh HTS: 26; LMP1 NFkB inh: 53*

Results for CC(C)c1ccc(/C=C(\c2nc3ccccc3[nH]2)S(=O)(=O)c2ccccc2)cc1 ?
aSyn UTR inh: -81; FN deposition inh: 12; Shn3 inh set2: 92*; PAX8 inh HTS: 87*; LMP1 NFkB inh: -72

What do the screens show for `CCOc1ccc(Br)cc1C1=CC(=O)C[C@H](c2ccc(OC)cc2)C1`?
FN deposition inh: 10; Shn3 inh set2: 94*; EWS-Fli inh: 57*; PAX8 inh HTS: 31; LMP1 NFkB inh: 2

How did Cc1ccc(N2CCN(C(=O)c3[nH]c(C(F)(F)F)nc3-c3ccccc3)CC2)cc1 do in these assays?
FN deposition inh: 14; Shn3 inh set2: -2; EWS-Fli inh: -3; PAX8 inh HTS: -7

What do the screens show for `O=C(c1ccc(F)cc1)N1[C@@H](CO)[C@@H]2c3ccccc3NC[C@@H]21`?
EWS-Fli inh: 0; PAX8 inh HTS: 4

How did C[C@H]1CCCCO[C@H](CN(C)Cc2ccc3c(c2)OCO3)[C@@H](C)CN([C@@H](C)CO)C(=O)c2cc(NC(=O)C3CCCCC3)ccc2O1 do in these assays?
EWS-Fli inh: 11; PAX8 inh HTS: -7

How did C(=Cc1c[nH]c2ccccc12)c1nccc2ccccc12 do in these assays?
FN deposition inh: -89; Shn3 inh set2: -2; EWS-Fli inh: 22; PAX8 inh HTS: -2; LMP1 NFkB inh: -31

What do the screens show for `O=C(CC1CC1)Nc1ccc2c(c1)[C@H]1C[C@@H](CC(=O)N3CCOCC3)O[C@H](CO)[C@H]1O2`?
FN deposition inh: 7; EWS-Fli inh: 1; PAX8 inh HTS: -3

How did COc1cc(N)c(Cl)cc1C(=O)NC1CCN(Cc2ccccc2)CC1 do in these assays?
Shn3 inh set2: -20; EWS-Fli inh: -3; PAX8 inh HTS: 13; LMP1 NFkB inh: 92*

How did CO[C@H]1CC[C@H]2CCOc3ccc(C#N)cc3C(=O)N(C)[C@@H](C)C(=O)N(C)C[C@H]1O2 do in these assays?
FN deposition inh: -4; EWS-Fli inh: 1; PAX8 inh HTS: 2

What do the screens show for `CC(Oc1cccc(Cl)c1)C(=O)NNC(=O)c1cccnc1` (stereo unspecified)?
FN deposition inh: 31*; Shn3 inh set2: 18; EWS-Fli inh: -2; PAX8 inh HTS: 1; LMP1 NFkB inh: -1

Results for CC(C)NC(=O)N1CCCCN2[C@H](CO)[C@H](c3ccc(C#Cc4ccccc4)cc3)[C@@H]2C1 ?
EWS-Fli inh: -4; PAX8 inh HTS: 10

Results for Cc1csc(NC(=O)C2COc3ccccc3O2)n1 (stereo unspecified) ?
aSyn UTR inh: 62*; Shn3 inh set2: -3; LMP1 NFkB inh: 1

What do the screens show for `Cc1cccc(N2CCN(S(=O)(=O)c3ccc4c(c3)CCN4C(=O)CCC(=O)O)CC2)c1C`?
FN deposition inh: -4; Shn3 inh set2: -14; LMP1 NFkB inh: 7

Results for C/C=C/c1ccc([C@@H]2[C@@H](CO)N(C(C)=O)C23CN(C(=O)c2cnccn2)C3)cc1 ?
EWS-Fli inh: 0

Results for CCOC(=O)c1sc(=S)n(C)c1NC(=O)c1ccc(OC)cc1 ?
aSyn UTR inh: 2; FN deposition inh: 3; Shn3 inh set2: -7; EWS-Fli inh: -18; PAX8 inh HTS: 24; LMP1 NFkB inh: 3

Results for O=C(COc1ccc(Oc2ccccc2)cc1)NCc1cn2ccccc2n1 ?
aSyn UTR inh: 62*; FN deposition inh: 5; Shn3 inh set2: 11; EWS-Fli inh: 49; PAX8 inh HTS: 30; LMP1 NFkB inh: -11

How did CCCC(=O)N1CCN(c2ccc(NC(=O)c3ccc([N+](=O)[O-])o3)cc2Cl)CC1 do in these assays?
aSyn UTR inh: -118; FN deposition inh: 5; Shn3 inh set2: 96*; EWS-Fli inh: 71*; PAX8 inh HTS: 104*; LMP1 NFkB inh: -29

Results for CN(C)CCCNC(=O)C[C@@H]1CC[C@@H](NS(=O)(=O)c2ccccc2)[C@H](CO)O1 ?
FN deposition inh: -1; EWS-Fli inh: -2; PAX8 inh HTS: -12

Compound activity (PubChem)
